From ChEMBL document CHEMBL5390206, “Ormosianines A-P, Structurally Diverse Quinolizidine Alkaloids with AChE Inhibitory Effects from Ormosia yunnanensis” (J Nat Prod, 2023) come the findings set out here.

This assay can be described thus: Inhibition of AchE in fly head nerve cells using acetylthiocholine iodide as substrate preincubated for 20 mins followed by substrate addition and measured every 30s for 1 hr by DTNB reagent based Ellman's spectrophotometric method. Particulars: Diptera, Nerve cell. An outline of the steps: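 Modified spectrophotometric AChE method, with chlorpyrifos and huperzine A run alongside as positive controls.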
`CC(=O)N1CCCC[C@H]1[C@@]12C[C@@H](C[C@H]3CCCN[C@@H]31)[C@H]1CCCCN1C2`: the midpoint of inhibition, the IC50, lay at 5.65 µM.
`CC(=O)O[C@H]1CCN2C[C@@H]3C[C@@H](CN4C(=O)[C@H](O)CC[C@H]34)[C@@H]2C1` displayed an IC50 of 9.77 µM.
With `C=CCCN1C[C@@H]2C[C@@H](CN3C(=O)CC[C@H](O)[C@]23O)C1=O`, 29.6 µM corresponded to half-maximal inhibition (IC50).
The same measure for `C=CCCN1C[C@@H]2C[C@@H](Cn3c2cccc3=O)C1=O`: 12.8 µM; for `C1CC[C@H]([C@]23C[C@@H](C[C@@H]4CCCN[C@H]42)[C@H]2CCCCN2C3)NC1`: 5.56 µM.
As to `C=CCCN1C[C@@H]2C[C@@H](CN3C(=O)CCC=C23)C1=O`, the IC50 was determined as 20 µM.
The same measure for `O=C1C(CCCO)=C[C@H]2C[C@]1([C@@H]1CCCCN1)CN1CCCC[C@@H]21`: 1.55 µM; for `CN1CCCC[C@H]1[C@@]12C[C@H](C[C@H]3CCCN[C@@H]31)[C@H]1CCCCN1C2`: 17 µM; for `C=CCCN1C[C@@H]2C[C@@H](CN3C(=O)CCC[C@]23OC)C1=O`: 15.7 µM.
In the case of `C1=C2CCCN3CN4CCCC[C@@H]4[C@]4(C[C@@H]1[C@H]1CCCCN1C4)[C@@H]23`, half-maximal inhibition (IC50) required 5.23 µM.
The same measure for `CC(=O)N1CCCC[C@@H]1[C@]12C[C@H](C[C@@H]3CCCN[C@H]31)[C@H]1CCCCN1C2`: 8.48 µM; for `CCOP(=S)(OCC)Oc1nc(Cl)c(Cl)cc1Cl` [CHLORPYRIFOS]: 0.0233 µM.
The same measure for `C/C=C1\[C@H]2C=C(C)C[C@]1(N)c1ccc(=O)[nH]c1C2` [HUPERZINE A]: 0.12 µM.
